≈ marks a conversion by molar mass, not a printed value. Calls of active or inactive are those of the source. The calls are words filed in the database; no cut-off is given here.
Assays:
[1] = tested on: Malassezia pachydermatis; assay: Antifungal activity against Malassezia pachydermatis assessed as zone of inhibition at 1 mg/disc after 48 hrs incubation by disc diffusion assay; assay type: functional
Method in brief: (§1)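 Disc diffusion on Mueller Hinton agar with swabbed cultures, 1 mg compound per disc. Discs stood 30 min at room temperature for diffusion, then plates incubated 48 h at 28 °C. Solvent as negative control. Yeast pre-grown in Sabouraud dextrose broth at 28 °C for 48-72 h; filamentous fungal spores came from SDA slants grown 10 days at 28 °C. Zone diameters in mm; run twice.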

[2] = tested on: Klebsiella pneumoniae; assay: Antimicrobial activity against Klebsiella pneumonia MTCC 109 assessed as zone of inhibition at 1 mg/disc after 24 hrs incubation by disc diffusion assay; assay type: functional
Method in brief: (§2)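 Inocula grown in Mueller Hinton broth for 24 h at 37 °C and swabbed onto Mueller Hinton agar. Discs carried 1 mg compound each and stood 30 min at room temperature before 24 h incubation at 37 °C. Solvent as negative control. Inhibition zones recorded in mm; experiment done twice.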

[3] = tested on: A549; assay: Anticancer activity against human A549 cells assessed as cell growth inhibition at 50 ug/ml by MTT assay; assay type: functional; conditions: read-out: GI
Method in brief: (§3)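 A549 cells kept in DMEM with 10% FBS, 2 mM L-glutamine, penicillin/streptomycin, pH 7.2. Seeded at 5000 cells/well in medium with compound at 5–50 µg/mL. Grown at 37 °C, 5% CO2. Medium then replaced by 1 mg/mL MTT for 4 h and formazan dissolved in DMSO. Absorbance read at 540 nm; three replicate experiments.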

[4] = tested on: Staphylococcus epidermidis; assay: Antimicrobial activity against Staphylococcus epidermidis MTCC 3615 assessed as absence of visible growth after 48 to 72 hrs; assay type: functional
[5] = tested on: Shigella flexneri; assay: Antimicrobial activity against Shigella flexneri MTCC 1457 assessed as absence of visible growth after 24 hrs
[6] = tested on: A549; assay: Anticancer activity against human A549 cells assessed as cell growth inhibition at 30 ug/ml by MTT assay; assay type: functional; conditions: read-out: GI; method in brief: as §3
[7] = tested on: A549; assay: Anticancer activity against human A549 cells assessed as cell growth inhibition at 5 ug/ml by MTT assay; assay type: functional; conditions: read-out: GI; method in brief: as §3
[8] = tested on: A549; assay: Anticancer activity against human A549 cells assessed as cell growth inhibition at 10 ug/ml by MTT assay; assay type: functional; conditions: read-out: GI; method in brief: as §3
[9] = tested on: Proteus vulgaris; assay: Antimicrobial activity against Proteus vulgaris MTCC 1771 assessed as zone of inhibition at 1 mg/disc after 24 hrs incubation by disc diffusion assay; assay type: functional; method in brief: as §2
[10] = tested on: Staphylococcus aureus; assay: Antimicrobial activity against Staphylococcus aureus MTCC 96 assessed as zone of inhibition at 1 mg/disc after 24 hrs incubation by disc diffusion assay; assay type: functional; method in brief: as §2
[11] = tested on: A549; assay: Anticancer activity against human A549 cells assessed as cell growth inhibition at 40 ug/ml by MTT assay; assay type: functional; conditions: read-out: GI; method in brief: as §3
[12] = tested on: Staphylococcus epidermidis; assay: Antimicrobial activity against Staphylococcus epidermidis MTCC 3615 assessed as zone of inhibition at 1 mg/disc after 24 hrs incubation by disc diffusion assay; assay type: functional; method in brief: as §2
[13] = tested on: Micrococcus luteus; assay: Antimicrobial activity against Micrococcus luteus MTCC 106 assessed as zone of inhibition at 1 mg/disc after 24 hrs incubation by disc diffusion assay; assay type: functional; method in brief: as §2
[14] = tested on: Klebsiella aerogenes; assay: Antimicrobial activity against Enterobacter aerogenes MTCC 111 assessed as absence of visible growth after 48 to 72 hrs; assay type: functional
[15] = tested on: A549; assay: Anticancer activity against human A549 cells assessed as cell growth inhibition at 20 ug/ml by MTT assay; assay type: functional; conditions: read-out: GI; method in brief: as §3
[16] = tested on: Staphylococcus aureus; assay: Antimicrobial activity against methicillin-resistant Staphylococcus aureus assessed as absence of visible growth after 48 to 72 hrs; assay type: functional
Method in brief: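 Broth two-fold serial dilution in 96-well plates, 1000 to 7.81 µg/mL, compound dissolved in DMSO (2%). Inoculum grown in Mueller Hinton broth 24 h at 37°C. Streptomycin positive control. 5 µl of tested broth plated on MHA; MIC is the lowest concentration inhibiting visible growth on agar.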

[17] = tested on: Klebsiella aerogenes; assay: Antimicrobial activity against Enterobacter aerogenes MTCC 111 assessed as zone of inhibition at 1 mg/disc after 24 hrs incubation by disc diffusion assay; assay type: functional; method in brief: as §2
[18] = tested on: Klebsiella pneumoniae; assay: Antimicrobial activity against Klebsiella pneumonia MTCC 109 assessed as absence of visible growth after 48 to 72 hrs; assay type: functional
[19] = tested on: Staphylococcus aureus; assay: Antimicrobial activity against methicillin-resistant Staphylococcus aureus assessed as zone of inhibition at 1 mg/disc after 24 hrs incubation by disc diffusion assay; assay type: functional
Method in brief: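 Inoculum grown in Mueller Hinton broth 24 h at 37°C, swabbed onto Mueller Hinton agar and dried 10 min. Discs loaded at 1 mg/disc, then 30 min at room temperature for diffusion. Plates incubated 24 h at 37°C. Solvent negative control; streptomycin positive control. Zone of inhibition read in mm; experiment done twice.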

[20] = tested on: Salmonella typhimurium; assay: Antimicrobial activity against Salmonella typhimurium MTCC 1251 assessed as zone of inhibition at 1 mg/disc after 24 hrs incubation by disc diffusion assay; assay type: functional, Salmonella enterica subsp. enterica serovar Typhimurium; method in brief: as §2
[21] = tested on: Shigella flexneri; assay: Antimicrobial activity against Shigella flexneri MTCC 1457 assessed as zone of inhibition at 1 mg/disc after 24 hrs incubation by disc diffusion assay; assay type: functional; method in brief: as §2
[22] = tested on: Salmonella typhimurium; assay: Antimicrobial activity against Salmonella typhimurium MTCC 1251 assessed as absence of visible growth after 48 to 72 hrs; assay type: functional, Salmonella enterica subsp. enterica serovar Typhimurium; conditions: Salmonella enterica
[23] = tested on: Proteus vulgaris; assay: Antimicrobial activity against Proteus vulgaris MTCC 1771 assessed as absence of visible growth after 48 to 72 hrs; assay type: functional
[24] = tested on: Micrococcus luteus; assay: Antimicrobial activity against Micrococcus luteus MTCC 106 assessed as absence of visible growth after 48 to 72 hrs; assay type: functional
[25] = tested on: Staphylococcus aureus; assay: Antimicrobial activity against Staphylococcus aureus MTCC 96 assessed as absence of visible growth after 48 to 72 hrs; assay type: functional
[26] = tested on: Candida albicans; assay: Antifungal activity against Candida albicans MTCC 227 assessed as zone of inhibition at 1 mg/disc after 48 hrs incubation by disc diffusion assay; assay type: functional; method in brief: as §1
[27] = tested on: Staphylococcus aureus; assay: Antimicrobial activity against Staphylococcus aureus MTCC 96 assessed as absence of visible growth after 24 hrs
[28] = tested on: Proteus vulgaris; assay: Antimicrobial activity against Proteus vulgaris MTCC 1771 assessed as absence of visible growth after 24 hrs
[29] = tested on: Klebsiella pneumoniae; assay: Antimicrobial activity against Klebsiella pneumonia MTCC 109 assessed as absence of visible growth after 24 hrs
[30] = tested on: Staphylococcus epidermidis; assay: Antimicrobial activity against Staphylococcus epidermidis MTCC 3615 assessed as absence of visible growth after 24 hrs
[31] = tested on: Shigella flexneri; assay: Antimicrobial activity against Shigella flexneri MTCC 1457 assessed as absence of visible growth after 48 to 72 hrs; assay type: functional

Row | SMILES | inhibition zone (IZ) [1] | inhibition zone (IZ) [2] | inhibition of growth at 50 µg/mL [3] | MIC [4] | MIC [5] | inhibition of growth at 30 µg/mL [6] | inhibition of growth at 5 µg/mL [7] | inhibition of growth at 10 µg/mL [8] | inhibition zone (IZ) [9] | inhibition zone (IZ) [10] | inhibition zone (IZ) [12] | inhibition zone (IZ) [13] | MIC [14] | inhibition zone (IZ) [17] | inhibition zone (IZ) [20] | inhibition zone (IZ) [21] | MIC [22] | MIC [23] | MIC [24] | inhibition zone (IZ) [26] | further results
1 | N#CC1=C(N)[C@]2(C(=O)Nc3ccccc32)[C@@H](c2cccs2)[C@@H]2CCCC=C12 | 12 mm | 16 mm | 83.9% | 125 µg/mL (≈ 335 µM) | 62.5 µg/mL (≈ 167 µM) | 67.8% | 25.7% | 45.8% | 23 mm | 13 mm | 19 mm | 15 mm | 125 µg/mL (≈ 335 µM) | 17 mm | 15 mm | 25 mm | 250 µg/mL (≈ 669 µM) | 62.5 µg/mL (≈ 167 µM) | 250 µg/mL (≈ 669 µM) | 10 mm | inhibition of growth at 40 µg/mL [11]: 75.9%; inhibition of growth at 20 µg/mL [15]: 62.4%; MIC [16]: 62.5 µg/mL (≈ 167 µM); MIC [18]: 125 µg/mL (≈ 335 µM); inhibition zone (IZ) [19]: 21 mm; MIC [25]: 250 µg/mL (≈ 669 µM)
2 | N#CC1=C(N)[C@]2(C(=O)Nc3ccccc32)[C@@H](c2cccc3ccccc23)[C@@H]2CCCC=C12 | 9 mm | 16 mm | – | 125 µg/mL (≈ 299 µM) | 500 µg/mL (≈ 1200 µM) | – | – | – | – | – | 15 mm | 10 mm | 125 µg/mL (≈ 299 µM) | 18 mm | 14 mm | 12 mm | 250 µg/mL (≈ 599 µM) | – | 250 µg/mL (≈ 599 µM) | – | inhibition [27]: inactive; inhibition [9]: inactive; inhibition [10]: inactive; inhibition [16]: inactive; MIC [18]: 125 µg/mL (≈ 299 µM); inhibition [28]: inactive; inhibition [19]: inactive; inhibition [26]: inactive
3 | N#CC1=C(N)C2(C(=O)c3ccccc3C2=O)[C@@H](c2ccc(Cl)cc2)[C@@H]2CCCCC=C12 (relative stereo) | 12 mm | 17 mm | 78.8% | – | 62.5 µg/mL (≈ 146 µM) | 56.2% | 12.1% | 28.1% | 23 mm | 13 mm | 17 mm | 21 mm | 125 µg/mL (≈ 291 µM) | 18 mm | 18 mm | 22 mm | 125 µg/mL (≈ 291 µM) | 62.5 µg/mL (≈ 146 µM) | 62.5 µg/mL (≈ 146 µM) | 13 mm | inhibition of growth at 40 µg/mL [11]: 62.4%; MIC [29]: 125 µg/mL (≈ 291 µM); MIC [30]: 125 µg/mL (≈ 291 µM); inhibition of growth at 20 µg/mL [15]: 47.5%; MIC [16]: 62.5 µg/mL (≈ 146 µM); inhibition zone (IZ) [19]: 21 mm; MIC [25]: 250 µg/mL (≈ 583 µM)
4 | N#CC1=C(N)[C@]2(C(=O)Nc3ccccc32)[C@@H](c2ccc(Cl)cc2)[C@@H]2CCCC=C12 | 11 mm | 16 mm | – | 250 µg/mL (≈ 622 µM) | 250 µg/mL (≈ 622 µM) | – | – | – | 17 mm | – | 13 mm | 9 mm | 250 µg/mL (≈ 622 µM) | 10 mm | 12 mm | 10 mm | 250 µg/mL (≈ 622 µM) | 125 µg/mL (≈ 311 µM) | 1000 µg/mL (≈ 2490 µM) | 9 mm | inhibition [27]: inactive; inhibition [10]: inactive; MIC [29]: 125 µg/mL (≈ 311 µM); inhibition [16]: inactive; inhibition [19]: inactive
5 | Cc1ccc([C@H]2[C@@H]3CCCCC=C3C(C#N)=C(N)C23C(=O)c2ccccc2C3=O)cc1 (relative stereo) | 10 mm | 20 mm | 59.6% | – | – | 30.8% | 3.7% | 10.5% | 22 mm | 13 mm | 16 mm | 10 mm | 125 µg/mL (≈ 306 µM) | 18 mm | 19 mm | 23 mm | 125 µg/mL (≈ 306 µM) | 62.5 µg/mL (≈ 153 µM) | 250 µg/mL (≈ 612 µM) | 10 mm | MIC [31]: 62.5 µg/mL (≈ 153 µM); inhibition of growth at 40 µg/mL [11]: 46.6%; MIC [29]: 62.5 µg/mL (≈ 153 µM); MIC [30]: 250 µg/mL (≈ 612 µM); inhibition of growth at 20 µg/mL [15]: 18.6%; MIC [16]: 125 µg/mL (≈ 306 µM); inhibition zone (IZ) [19]: 17 mm; MIC [25]: 250 µg/mL (≈ 612 µM)
